Compound activity as filed in PubChem BioAssay.
PLC-beta3 inh – human PLC-beta3 inhibitors, primary screen, biochemical, fluorescence | 1-phosphatidylinositol 4,5-bisphosphate phosphodiesterase beta-3 (Homo sapiens), Q01970 | Purified PLC-beta3, fluorogenic substrate | inhibition, % at 12.2 µM | hit rate 0.18% among 370,000 | AID 720704, 2013; in the data active = inhibition above about 11%;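 note: 0% = median of compound wells on plate and 100% = full blocker control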
Tn7 DDE FP – inhibitors of Tn7 peptide binding to fibrin DD(E), primary screen, biochemical, fluorescence polarization, human fibrin, Tn7 probe; FP displacement of FITC-Tn7 peptide from fibrin DD(E); 0% = median of compound wells per plate; Fibrinogen beta chain (Homo sapiens), P02675; hit rate 0.13% among 370,000; AID 720508, 2013; inhibition, % at 8.3 µM;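 active = inhibition above the mean of compounds falling within the control limits plus 3 SD of them, cut at about 14% in these data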;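 note: 0% = plate median of compound wells and 100% = 10 µM Aha-Tn7 peptide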
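Assay system: Fibrin-DD(E) protein isolated from polymerized human fibrin clots; read-out basis: percent inhibition; medium: Tris/NaCl/CaCl2 buffer, pH 7.8; signal: FP measurement; incubation: 10 min plus 3 h, room temperature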
PLCg1 inh – PLC-gamma1 enzyme inhibitors, primary screen, biochemical, fluorescence, purified enzyme; fluorogenic substrate; AID 720700, 2013; 1-phosphatidylinositol 4,5-bisphosphate phosphodiesterase gamma-1 (Homo sapiens), P19174; inhibition, % at 12.2 µM; hit rate 0.84% among 370,000; in the data active = inhibition above about 9.5%
proKLK7 act – proKLK7 zymogen activators, primary screen, biochemical, fluorescence intensity. activation, % at 7 µM. hit rate 0.9% among 370,000. Kallikrein-7 (Homo sapiens), P49862. purified proKLK7, EDANS-DABCYL substrate fluorescence; 100% is mature enzyme control, 0% vehicle;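 active = activation above the mean of all tested compounds plus 3 SD, computed per campaign excluding outliers beyond control limits, cut at about 13% in these data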
Target sequence (P49862 whole entry, looked up): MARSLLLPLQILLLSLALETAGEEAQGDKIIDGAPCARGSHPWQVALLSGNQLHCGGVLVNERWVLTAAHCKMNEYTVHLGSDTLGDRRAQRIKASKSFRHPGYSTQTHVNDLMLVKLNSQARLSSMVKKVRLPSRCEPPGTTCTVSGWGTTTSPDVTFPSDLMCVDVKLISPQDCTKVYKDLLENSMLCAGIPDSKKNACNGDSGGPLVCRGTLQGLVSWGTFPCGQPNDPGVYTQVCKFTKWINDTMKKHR
Tn6 DDE FP – inhibitors of Tn6 peptide binding to fibrin DD(E), primary screen, biochemical, fluorescence polarization, human fibrin, Tn6 probe | inhibition, % at 8.3 µM | Fibrinogen beta chain (Homo sapiens), P02675 | hit rate 0.21% among 370,000 | AID 720509, 2013 | Fibrin DD(E) TRITC-Tn6 fluorescence polarization displacement;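 active = inhibition above a per-campaign cutoff: mean of compounds within control limits plus 3 SD, cut at about 15% in these data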;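 note: 0% = median of all compound wells on the plate and 100% = blocking peptide control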
CendR NRP1 mod – modulators of CendR peptide binding to NRP-1, primary screen, biochemical, fluorescence polarization, uHTS. FAM-RPARPAR peptide binding to NRP-1. inhibition, % at 25 µM. hit rate 0.85% among 360,000;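 active = inhibition or corrected inhibition above about 18%, plus a signal ratio from 0.5 to 1.5, limit read from the data, passing the limit was not always enough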
* hit, by the source's call; i = inactive; . = no result shown. In the library only some 3% were active in any assay of this set; here they are far more common.

SMILES	PLC-beta3 inh	Tn7 DDE FP	PLCg1 inh	proKLK7 act	Tn6 DDE FP	CendR NRP1 mod
O=C(N/N=C/c1ccc2c(c1)OCO2)c1cccc2ccccc12	-27.1	0.3	-13.1	-0.2	-8.3	29.9*
Cc1nc(CSc2ccc(Br)cc2)cs1	5.8	1.5	1.8	-0.3	4.2	20.3*
Cc1ccc(S(=O)(=O)/N=C2\C=C(Nc3cccc(C(=O)O)c3)C(=O)c3ccccc32)c(C)c1	-2.4	3.0	6.2	1.0	-2.3	37.5*
COc1ccc(Cl)c(Cn2c(NCc3ccccn3)nc3c2c(=O)n(C)c(=O)n3C)c1	-2.0	5.0	-3.1	0.3	2.6	5.1
O=C(Nc1ccc2c(c1)OCCO2)C1C(=O)Nc2ccccc2C(=O)N1C1CCCCC1 (stereo unspecified)	-1.7	7.0	-2.8	-0.1	4.8	21.0*
CCCCCCCCN1C(=O)[C@@H](CC(=O)NCc2cccs2)C[C@@]2(C(=O)OC)C1=C[C@H](C(C)C)O[C@@H]2C1CC1	-0.5	3.4	-0.1	1.0	-1.6	.
COc1ccc2oc(=O)c(C(=O)Oc3ccc(NC(C)=O)cc3)cc2c1	i	8.3	i	214.9*	0.8	-0.6
COc1cccc(/C=N\N2CCN(c3ccc(C)cc3)CC2)c1O	0.9	0.4	1.0	0.3	8.9	.
COC(=O)[C@]12C[C@H](CC(=O)NCc3cccc4ccccc34)C(=O)N(Cc3ccco3)C1=C[C@H](C(C)C)O[C@@H]2C1CC1	1.2	1.4	2.7	0.0	0.5	.
Cc1ccc2c(c1)C(CS(=O)(=O)NCc1ccccc1)NC2 (stereo unspecified)	-11.8	-3.2	-8.7	-0.1	1.4	.
CCN1CCN(C(c2cccs2)C(C)NC(=O)c2ccccc2F)CC1 (stereo unspecified)	0.2	-1.8	3.9	-0.5	2.1	25.3*
COC(=O)[C@H](C)NC(=O)[C@H](CC(C)C)NC(=O)OC(C)(C)C	0.5	3.1	1.8	-0.4	5.6	.
Cc1ccc(C(=O)c2c(NC(=O)CSc3nnc(N)s3)sc3c2CCCC3)cc1	-12.0	-6.3	-15.3	1.8	-4.0	32.6*
CCOc1cccc(/C=C/c2ccc3cccc(O)c3n2)c1OC	-36.5	6.8	-29.7	0.5	-3.9	-3.5
COc1ccc(-c2nc(C#N)c(NCCN(C)C)o2)cc1	-162.1	-0.5	-135.1	-12.9	3.9	-14.3
CCCCC1CCC(C(=O)N(CCOC)c2c(N)n(CC(C)C)c(=O)[nH]c2=O)CC1 (stereo unspecified)	1.9	-2.0	14.5*	0.1	0.4	5.9
COC(=O)CCCCC1SCC2NC(=O)NC21O (stereo unspecified)	-5.3	1.0	-8.5	-0.3	-0.8	27.4*
Cc1ccc(S(=O)(=O)N2c3ccccc3CC2C)cc1 (stereo unspecified)	2.6	-1.1	0.1	-0.6	-1.1	-5.3
Cc1cccc(CN2CCN(C3CN(Cc4cn(Cc5cccc(Cl)c5)nn4)S(=O)(=O)C3)CC2)c1 (stereo unspecified)	-0.3	8.1	2.4	0.6	4.6	23.0*
CC(C)CN1C(=O)C[C@@]2(C(=O)N(C)c3ccc(NC(=O)C(F)(F)F)cc32)C1c1ccccc1 (stereo partly specified)	2.3	9.9	0.0	-0.3	0.0	.
COc1ccc(-c2cc(C(=O)N3CCCCCC3)c3cc(C)ccc3n2)cc1	-398.4	0.6	-299.4	-90.2	-5.3	-0.3
CC(C)NC(=O)N[C@H]1C[C@@H]2O[C@@H](CO)CC[C@@H]2O[C@@H]1CCc1ccc(-c2ccc(F)cc2)cc1	2.9	-0.7	0.1	-0.4	-2.6	.
O=C(COC(=O)C1CC(=O)N(Cc2ccccc2)C1)Nc1ccccc1F (stereo unspecified)	-11.2	-2.5	-5.0	0.1	-1.2	25.8*
Cc1n[nH]c(C)c1S(=O)(=O)N1CCOCC1	5.4	-0.5	4.1	-0.5	-1.3	26.7*
C=CCOC/C=C/C#CCN(Cc1ccc(OC)cc1OC)C(=O)Nc1ccccc1	0.6	-1.1	0.5	0.1	1.7	.
SMILES	PLC-beta3 inh	Tn7 DDE FP	PLCg1 inh	proKLK7 act	Tn6 DDE FP	CendR NRP1 mod
Cc1ccccc1CN1CCCCC(NC(=O)Nc2ccccc2-c2ccccc2)C1=O (stereo unspecified)	-0.9	2.7	1.4	0.4	1.8	.
Cc1cc(Cl)ccc1NC(=O)c1ccc2c(c1)CCN2S(C)(=O)=O	-0.9	3.4	3.1	0.1	-0.6	16.2*
COc1ccc(CC(=O)Nc2nc(-c3cc(OC)ccc3OC)cs2)cc1	-2.5	1.4	2.3	-0.3	-9.9	-17.6
CC(C)CNC(=O)CC1Oc2ccccc2NC1=O (stereo unspecified)	-0.5	-1.9	1.2	0.1	9.0	.
O=C(O)C1CC(=O)N(c2ccc(Br)cc2)C1 (stereo unspecified)	-0.5	-0.6	-2.7	0.3	-5.1	4.5
COc1cccc(NC(=O)CN(C)C(=O)C(CCSC)NC(=O)c2ccco2)c1 (stereo unspecified)	-5.9	7.5	0.0	0.5	4.0	17.5*
CCCCCCCN1C(Nc2ccccc2)=NC[C@@H]1Cc1ccccc1	4.1	-5.9	3.9	0.3	-3.9	26.2*
O=C1[C@H]2[C@@H](/C=C/c3ccccc3)N3C(=O)CN(Cc4ccccn4)C(=O)[C@@]3(Cc3ccccc3)[C@H]2C(=O)N1c1ccccc1	0.1	1.6	-0.1	0.0	-0.8	-9.9
CC(C)n1nnnc1C1(C)CCSCC(=O)N1Cc1cccc(C(F)(F)F)c1 (stereo unspecified)	-2.2	-1.7	-2.3	-0.1	-5.0	.
COc1cccc(C(=O)Nc2ccccc2C(=O)N2CCCC2)c1	-1.8	-1.0	0.9	-0.7	7.4	3.1
Cc1csc(NC(C)c2nc3cc(C(F)(F)F)ccc3n2CCOCCO)n1 (stereo unspecified)	-1.9	2.5	1.0	0.2	7.2	32.9*
CC(C)NC(=O)c1c(CSc2ccccc2)noc1C(=O)NCc1ccccc1	-3.5	0.2	-4.7	0.1	3.9	32.1*
COc1ccccc1N1CCN(C(CNC(=O)c2ccc3c(c2)OCO3)c2cccnc2)CC1 (stereo unspecified)	0.8	2.0	0.1	-0.3	3.9	29.0*
CCCC/C=C1/[C@@H](CC)N(Cc2ccc(OC)cc2OC)C2=N[C@H](c3ccccc3)CC(=O)N21	4.4	-0.8	5.5	.	-5.9	.
Cc1ccc2c(c1)C(=O)C(=O)N2Cc1ccccc1	-4.9	-7.4	-6.3	-0.4	-5.9	8.9
C[C@H]1[C@H](N)CC[C@@]23CCCN2C(=O)CCC[C@@H]13	0.7	2.6	0.1	.	7.7	.
O=C(NCCCN1CCN(c2ccc(F)cc2)CC1)NCc1ccccc1	3.2	-6.2	2.6	0.1	-7.0	.
Cc1cc(=O)oc(C)c1C(=O)Nc1ccc2nsnc2c1	-47.1	-10.7	-28.9	0.6	3.0	27.0*
Cc1ccc(S(=O)(=O)N/N=C\c2cn(CC(N)=O)c3ccccc23)cc1C	-7.5	8.0	-2.2	0.2	-5.1	25.2*
Cc1ccc(C(=O)Nc2ccc(Oc3ccc(C(=O)O)c(C(=O)O)c3)cc2)cc1C	3.9	-9.7	10.9*	-0.1	5.3	-10.0
